Laboratory results reported in ChEMBL document CHEMBL4699431, “Design and synthesis of substituted (1-(benzyl)-1H-1,2,3-triazol-4-yl)(piperazin-1-yl)methanone conjugates: study on their apoptosis inducing ability and tubulin polymerization inhibition” (RSC Med Chem, 2020).

What was measured:
Format in all cases: functional, cell-based
HeLa = experiment: Cytotoxicity against human HeLa cells assessed as reduction in cell viability incubated for 48 hrs by MTT assay
In short: (§1)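 Cells plated at 3000-4500 per well and treated after 24 h. DMSO stocks (20 mM) were diluted in medium to final DMSO <0.1%, twofold series […], 48 h. MTT (0.5 mg/mL) was added for 4 h, formazan dissolved in DMSO, absorbance read at 570 nm.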

NCI-H460 = experiment: Cytotoxicity against human NCI-H460 cells assessed as reduction in cell viability incubated for 48 hrs by MTT assay; conditions: NCI-H460, 48 h; in short: as §1
MCF7 = experiment: Cytotoxicity against human MCF-7 cells assessed as reduction in cell viability incubated for 48 hrs by MTT assay; conditions: MCF7, 48 h; in short: as §1
BT-474 = experiment: Cytotoxicity against human BT-474 cells assessed as reduction in cell viability incubated for 48 hrs by MTT assay; conditions: BT-474, 48 h; in short: as §1
HaCaT = experiment: Cytotoxicity against human HaCaT cells assessed as reduction in cell viability incubated for 48 hrs by MTT assay; in short: as §1

Compound: COc1cccc(Cn2cc(C(=O)N3CCN(S(=O)(=O)c4ccccc4)CC3)nn2)c1
- IC50 (HeLa): > 30 µM
- IC50 (NCI-H460): > 30 µM
- IC50 (MCF7): > 30 µM
- IC50 (BT-474): > 30 µM
- IC50 (HaCaT): > 30 µM

Compound: CC(C)(C)c1ccc(S(=O)(=O)N2CCN(C(=O)c3cn(Cc4ccccc4)nn3)CC2)cc1
- IC50 (HeLa): > 30 µM
- IC50 (NCI-H460): > 30 µM
- IC50 (MCF7): > 30 µM
- IC50 (BT-474): > 30 µM
- IC50 (HaCaT): > 30 µM

Compound: COc1ccc(S(=O)(=O)N2CCN(C(=O)c3cn(Cc4ccccc4)nn3)CC2)cc1
- IC50 (HeLa): > 30 µM
- IC50 (NCI-H460): > 30 µM
- IC50 (MCF7): > 30 µM
- IC50 (BT-474): > 30 µM
- IC50 (HaCaT): > 30 µM

Compound: COc1ccc(S(=O)(=O)N2CCN(C(=O)c3cn(Cc4cccc(OC)c4)nn3)CC2)cc1
- IC50 (HeLa): > 30 µM
- IC50 (NCI-H460): > 30 µM
- IC50 (MCF7): > 30 µM
- IC50 (BT-474): > 30 µM
- IC50 (HaCaT): > 30 µM

Compound: O=C(c1cn(Cc2cccc(Oc3ccccc3)c2)nn1)N1CCN(S(=O)(=O)c2ccc(Cl)cc2)CC1
- IC50 (HeLa): 8.61 µM
- IC50 (NCI-H460): 5.68 µM
- IC50 (MCF7): 4.41 µM
- IC50 (BT-474): 1.96 µM
- IC50 (HaCaT): 2.96 µM

Compound: O=C(c1cn(Cc2ccc(I)cc2)nn1)N1CCN(S(=O)(=O)c2ccc(Cl)cc2)CC1
- IC50 (HeLa): 5.74 µM
- IC50 (NCI-H460): 2.25 µM
- IC50 (MCF7): 1.34 µM
- IC50 (BT-474): 4.96 µM
- IC50 (HaCaT): 2.22 µM

Compound: O=C(c1cn(Cc2ccccc2)nn1)N1CCN(S(=O)(=O)c2ccc(Br)cc2)CC1
- IC50 (HeLa): > 30 µM
- IC50 (NCI-H460): > 30 µM
- IC50 (MCF7): > 30 µM
- IC50 (BT-474): > 30 µM
- IC50 (HaCaT): > 30 µM

Compound: O=C(c1cn(Cc2ccc(F)cc2)nn1)N1CCN(S(=O)(=O)c2ccc(Br)cc2)CC1
- IC50 (HeLa): > 30 µM
- IC50 (NCI-H460): > 30 µM
- IC50 (MCF7): > 30 µM
- IC50 (BT-474): > 30 µM
- IC50 (HaCaT): > 30 µM

Compound: CC(C)(C)c1ccc(S(=O)(=O)N2CCN(C(=O)c3cn(Cc4cccc(Oc5ccccc5)c4)nn3)CC2)cc1
- IC50 (HeLa): 3.7 µM
- IC50 (NCI-H460): 5.05 µM
- IC50 (MCF7): 3.28 µM
- IC50 (BT-474): 3.89 µM
- IC50 (HaCaT): 4.34 µM

Compound: Cc1ccc(S(=O)(=O)N2CCN(C(=O)c3cn(Cc4cccc(Oc5ccccc5)c4)nn3)CC2)cc1
- IC50 (HeLa): > 30 µM
- IC50 (NCI-H460): > 30 µM
- IC50 (MCF7): > 30 µM
- IC50 (BT-474): > 30 µM
- IC50 (HaCaT): > 30 µM

Compound: COc1ccc(S(=O)(=O)N2CCN(C(=O)c3cn(Cc4cccc(Oc5ccccc5)c4)nn3)CC2)cc1
- IC50 (HeLa): 3.72 µM
- IC50 (NCI-H460): 8.2 µM
- IC50 (MCF7): 2.2 µM
- IC50 (BT-474): 5.13 µM
- IC50 (HaCaT): 2.59 µM

Compound: Cc1ccc(S(=O)(=O)N2CCN(C(=O)c3cn(Cc4ccccc4)nn3)CC2)cc1
- IC50 (HeLa): > 30 µM
- IC50 (NCI-H460): > 30 µM
- IC50 (MCF7): > 30 µM
- IC50 (BT-474): > 30 µM
- IC50 (HaCaT): > 30 µM

Compound: COc1cccc(Cn2cc(C(=O)N3CCN(S(=O)(=O)c4ccc(Cl)cc4)CC3)nn2)c1
- IC50 (HeLa): > 30 µM
- IC50 (NCI-H460): > 30 µM
- IC50 (MCF7): > 30 µM
- IC50 (BT-474): > 30 µM
- IC50 (HaCaT): > 30 µM

Compound: Cc1ccc(S(=O)(=O)N2CCN(C(=O)c3cn(Cc4ccc(F)cc4)nn3)CC2)cc1
- IC50 (HeLa): > 30 µM
- IC50 (NCI-H460): > 30 µM
- IC50 (MCF7): > 30 µM
- IC50 (BT-474): > 30 µM
- IC50 (HaCaT): > 30 µM

Compound: O=C(c1cn(Cc2ccc(F)cc2)nn1)N1CCN(S(=O)(=O)c2ccc(Cl)cc2)CC1
- IC50 (HeLa): > 30 µM
- IC50 (NCI-H460): > 30 µM
- IC50 (MCF7): > 30 µM
- IC50 (BT-474): > 30 µM
- IC50 (HaCaT): > 30 µM

Compound: O=C(c1cn(Cc2ccccc2)nn1)N1CCN(S(=O)(=O)c2ccc(Cl)cc2)CC1
- IC50 (HeLa): > 30 µM
- IC50 (NCI-H460): > 30 µM
- IC50 (MCF7): > 30 µM
- IC50 (BT-474): > 30 µM
- IC50 (HaCaT): > 30 µM

Compound: CC(C)(C)c1ccc(S(=O)(=O)N2CCN(C(=O)c3cn(Cc4ccc(I)cc4)nn3)CC2)cc1
- IC50 (HeLa): 3.58 µM
- IC50 (NCI-H460): 1.42 µM
- IC50 (MCF7): 3.06 µM
- IC50 (BT-474): 1.21 µM
- IC50 (HaCaT): 2.06 µM

Compound: COc1cccc(Cn2cc(C(=O)N3CCN(S(=O)(=O)c4ccc(C(C)(C)C)cc4)CC3)nn2)c1
- IC50 (HeLa): > 30 µM
- IC50 (NCI-H460): > 30 µM
- IC50 (MCF7): > 30 µM
- IC50 (BT-474): > 30 µM
- IC50 (HaCaT): > 30 µM

Compound: COc1ccc(S(=O)(=O)N2CCN(C(=O)c3cn(Cc4ccc(F)cc4)nn3)CC2)cc1
- IC50 (HeLa): > 30 µM
- IC50 (NCI-H460): > 30 µM
- IC50 (MCF7): > 30 µM
- IC50 (BT-474): > 30 µM
- IC50 (HaCaT): > 30 µM

Compound: COc1ccc(S(=O)(=O)N2CCN(C(=O)c3cn(Cc4ccc(I)cc4)nn3)CC2)cc1
- IC50 (HeLa): > 30 µM
- IC50 (NCI-H460): > 30 µM
- IC50 (MCF7): > 30 µM
- IC50 (BT-474): > 30 µM
- IC50 (HaCaT): > 30 µM

Compound: Cc1ccc(S(=O)(=O)N2CCN(C(=O)c3cn(Cc4ccc(I)cc4)nn3)CC2)cc1
- IC50 (HeLa): > 30 µM
- IC50 (NCI-H460): > 30 µM
- IC50 (MCF7): > 30 µM
- IC50 (BT-474): > 30 µM
- IC50 (HaCaT): > 30 µM

Compound: COC(=O)Nc1nc2cc(C(=O)c3cccs3)ccc2[nH]1 [NOCODAZOLE]
- IC50 (NCI-H460): 2.29 µM
- IC50 (MCF7): 1.76 µM
- IC50 (BT-474): 0.87 µM
- IC50 (HaCaT): 1.19 µM

Compound: O=C(c1cn(Cc2cccc(Oc3ccccc3)c2)nn1)N1CCN(S(=O)(=O)c2ccccc2)CC1
- IC50 (HeLa): > 30 µM
- IC50 (NCI-H460): > 30 µM
- IC50 (MCF7): > 30 µM
- IC50 (BT-474): > 30 µM
- IC50 (HaCaT): > 30 µM

Compound: CC(C)(C)c1ccc(S(=O)(=O)N2CCN(C(=O)c3cn(Cc4ccc(F)cc4)nn3)CC2)cc1
- IC50 (HeLa): > 30 µM
- IC50 (NCI-H460): > 30 µM
- IC50 (MCF7): > 30 µM
- IC50 (BT-474): > 30 µM
- IC50 (HaCaT): > 30 µM

Compound: O=C(c1cn(Cc2ccccc2)nn1)N1CCN(S(=O)(=O)c2ccccc2)CC1
- IC50 (HeLa): > 30 µM
- IC50 (NCI-H460): > 30 µM
- IC50 (MCF7): > 30 µM
- IC50 (BT-474): > 30 µM
- IC50 (HaCaT): > 30 µM

Compound: O=C(c1cn(Cc2ccc(I)cc2)nn1)N1CCN(S(=O)(=O)c2ccc(Br)cc2)CC1
- IC50 (HeLa): 6.52 µM
- IC50 (NCI-H460): 3.55 µM
- IC50 (MCF7): 2.73 µM
- IC50 (BT-474): 2.33 µM
- IC50 (HaCaT): 2.48 µM

Compound: O=C(c1cn(Cc2ccc(I)cc2)nn1)N1CCN(S(=O)(=O)c2ccccc2)CC1
- IC50 (HeLa): > 30 µM
- IC50 (NCI-H460): > 30 µM
- IC50 (MCF7): > 30 µM
- IC50 (BT-474): > 30 µM
- IC50 (HaCaT): > 30 µM

Compound: O=C(c1cn(Cc2ccc(F)cc2)nn1)N1CCN(S(=O)(=O)c2ccccc2)CC1
- IC50 (HeLa): > 30 µM
- IC50 (NCI-H460): > 30 µM
- IC50 (MCF7): > 30 µM
- IC50 (BT-474): > 30 µM
- IC50 (HaCaT): > 30 µM

Compound: COc1cccc(Cn2cc(C(=O)N3CCN(S(=O)(=O)c4ccc(Br)cc4)CC3)nn2)c1
- IC50 (HeLa): > 30 µM
- IC50 (NCI-H460): > 30 µM
- IC50 (MCF7): > 30 µM
- IC50 (BT-474): > 30 µM
- IC50 (HaCaT): > 30 µM
